This note sets out measurements from ChEMBL document CHEMBL1126031, “1,2,3-trisubstituted cyclopropanes as conformationally restricted peptide isosteres: application to the design and synthesis of novel renin inhibitors” (J Med Chem, 1992).

Data set [1] concerns the target T1, Renin (Homo sapiens, UniProt P00797).
T1 sequence (P00797 whole entry): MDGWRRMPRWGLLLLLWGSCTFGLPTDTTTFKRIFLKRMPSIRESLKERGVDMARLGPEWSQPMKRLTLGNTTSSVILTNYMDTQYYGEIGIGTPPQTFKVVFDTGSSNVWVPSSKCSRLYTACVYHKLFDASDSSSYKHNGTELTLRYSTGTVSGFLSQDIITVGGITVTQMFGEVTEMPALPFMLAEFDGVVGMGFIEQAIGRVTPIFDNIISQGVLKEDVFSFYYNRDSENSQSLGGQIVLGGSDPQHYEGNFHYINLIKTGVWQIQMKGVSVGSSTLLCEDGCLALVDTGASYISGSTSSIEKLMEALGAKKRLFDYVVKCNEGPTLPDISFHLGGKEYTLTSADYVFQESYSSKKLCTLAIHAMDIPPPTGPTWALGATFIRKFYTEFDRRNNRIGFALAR
Nature of the data set: In vitro inhibition of purified human renin at a pH of 6.0. A digest of the protocol: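 Purified human renin, assayed at pH 6.0 by a procedure from earlier work.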

Data set [2] deals with T1, Renin. Nature of the data set: In vitro potency against human plasma renin at pH 7.4. Format: cell-free. The method in brief: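 Renin in human plasma, assayed at pH 7.4 by a procedure from earlier work.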
For the next data set, the target named is T2, Renin (Homo sapiens) (UniProt P00797).
T2 sequence (whole entry): T1 sequence (P00797 whole entry)
Nature of the data set: In vitro potency to inhibit human plasma renin at a pH of 7.4 and at 1*10e-6 M concentration. Format: cell-free.

Data set [3] is described as follows: Half life of the compound.

Usually IC50 stands for the concentration at which inhibition is half-maximal. A higher IC50 goes with weaker potency in that assay. The inhibition is how much of the control response was suppressed. A high value points to a response far below the control. Usually half-life stands for the time needed for the level to fall by half in the phase considered. Higher therefore signals slow loss.

Some results are limits rather than exact numbers.

On to `CC(C)C[C@H](O)[C@H](O)[C@H](CC1CCCCC1)NC(=O)[C@H](Cc1cscn1)NC(=O)[C@H]1[C@H](C(=O)N2CCOCC2)[C@H]1c1ccccc1`, for which the IC50 against Renin [1] was found to be 0.2 µM.

As to `CC(C)C[C@H](O)[C@H](O)[C@H](CC1CCCCC1)NC(=O)[C@H](Cc1cscn1)NC(=O)[C@@H]1[C@@H](Cc2ccccc2)[C@H]1C(=O)N1CCOCC1`, the IC50 was greater than 1 µM on Renin [2] and 0.025 µM on Renin [1]. For the same molecule, the inhibition at Renin (Homo sapiens) worked out at 30%.

As for `CC(C)C[C@H](O)[C@H](O)[C@H](CC1CCCCC1)NC(=O)[C@H](Cc1cscn1)NC(=O)C(Cc1ccccc1)Cc1ccccc1`, the IC50 at Renin [2] turned out to be 0.054 µM; against Renin [1], 0.00047 µM.

As for `CC[C@H]1[C@@H](C(=O)N[C@@H](Cc2cscn2)C(=O)N[C@@H](CC2CCCCC2)[C@@H](O)[C@@H](O)CC(C)C)[C@@H]1C(=O)N1CCOCC1`, the IC50 on Renin [2] was determined as 0.61 µM; on Renin [1], 0.016 µM.

In turn, `CC(C)C[C@@H]1[C@H](C(=O)N[C@@H](Cc2cscn2)C(=O)N[C@@H](CC2CCCCC2)[C@@H](O)[C@@H](O)CC(C)C)[C@H]1C(=O)N1CCOCC1` showed an IC50 on Renin [1] of 0.033 µM.

At Renin [1], `CC(C)C[C@H](O)[C@H](O)[C@H](CC1CCCCC1)NC(=O)[C@H](Cc1cscn1)NC(=O)[C@H](CC(=O)N1CCOCC1)Cc1ccccc1` returned an IC50 of 0.15 µM.

Turning to `CC(C)C[C@H]1[C@@H](C(=O)N[C@@H](Cc2cscn2)C(=O)N[C@@H](CC2CCCCC2)[C@@H](O)[C@@H](O)CC(C)C)[C@@H]1C(=O)N1CCOCC1`, the IC50 at Renin [2] is greater than 1 µM; at Renin [1], 0.019 µM. The same molecule yielded an inhibition on Renin (Homo sapiens) of 46%.

In turn, `CC(C)C[C@H](O)[C@H](O)[C@H](CC1CCCCC1)NC(=O)[C@H](Cc1cscn1)NC(=O)[C@@H]1[C@@H](C(=O)N2CCOCC2)[C@@H]1c1ccccc1` yielded an IC50 against Renin [1] of 0.12 µM.

On Renin [1], `CC[C@@H]1[C@H](C(=O)N[C@@H](Cc2cscn2)C(=O)N[C@@H](CC2CCCCC2)[C@@H](O)[C@@H](O)CC(C)C)[C@H]1C(=O)N1CCOCC1` returned an IC50 of 0.092 µM.

As to `CC(C)C[C@H](O)[C@H](O)[C@H](CC1CCCCC1)NC(=O)[C@H](Cc1cscn1)NC(=O)[C@H]1[C@H](Cc2ccccc2)[C@@H]1C(=O)N1CCOCC1`, the figures for the IC50 on Renin [2] and against Renin [1] were 0.37 µM and 0.01 µM, respectively.

In the case of `CC(C)C[C@H](O)[C@H](O)[C@H](CC1CCCCC1)NC(=O)[C@H](Cc1cscn1)NC(=O)[C@@H](CC(=O)N1CCOCC1)Cc1ccccc1`, the IC50 at Renin [2] came out at 0.0083 µM; at Renin [1] it was 0.00036 µM.

Consider `CC(C)C[C@@H]1[C@@H](C(=O)N[C@@H](Cc2cscn2)C(=O)N[C@@H](CC2CCCCC2)[C@@H](O)[C@@H](O)CC(C)C)[C@@H]1C(=O)N1CCOCC1`, for which the IC50 on Renin [2] was 0.041 µM; on Renin [1] it was 0.0021 µM.

For `CC(C)C[C@H]1[C@H](C(=O)N[C@@H](Cc2cscn2)C(=O)N[C@@H](CC2CCCCC2)[C@@H](O)[C@@H](O)CC(C)C)[C@H]1C(=O)N1CCOCC1`, at Renin [1], the midpoint of inhibition, the IC50, lay at 0.044 µM.

As to `CC(C)C[C@H](O)[C@H](O)[C@H](CC1CCCCC1)NC(=O)[C@H](Cc1cscn1)NC(=O)C1[C@@H](c2ccccc2)[C@H]1c1ccccc1` (stereo not given in full), the results for the IC50 at Renin [2] and against Renin [1] were 0.81 µM and 0.0011 µM, respectively.

Turning to `CC(C)C[C@H](O)[C@H](O)[C@H](CC1CCCCC1)NC(=O)[C@H](Cc1cscn1)NC(=O)[C@@H]1[C@H](Cc2ccccc2)[C@H]1C(=O)N1CCOCC1`, the IC50 against Renin [1] was 0.12 µM.

Molecule `CC(C)C[C@H](O)[C@H](O)[C@H](CC1CCCCC1)NC(=O)[C@H](Cc1cscn1)NC(=O)[C@H]1[C@@H](Cc2ccccc2)[C@@H]1C(=O)N1CCOCC1` yielded an IC50 against Renin [1] of 0.027 µM.

For the molecule `CC(C)C[C@H](O)[C@H](O)[C@H](CC1CCCCC1)NC(=O)[C@H](Cc1cscn1)NC(=O)[C@H]1[C@H](C(=O)N2CCOCC2)[C@@H]1c1ccccc1`, the IC50 at Renin [2] stood at 0.02 µM; at Renin [1], 0.0007 µM. In data set [3], this molecule came in with a half-life greater than 5 h.

Regarding `CCOC(=O)N[C@@H](Cc1ccc(I)cc1)C(=O)N[C@@H](CC(C)C)C(=O)N[C@@H](CC1CCCCC1)[C@@H](O)[C@@H](O)CC(C)C`, the values for the IC50 against Renin [2] and on Renin [1] were 0.3 µM and 0.0024 µM, respectively.

`CC(C)C[C@H](O)[C@H](O)[C@H](CC1CCCCC1)NC(=O)[C@H](Cc1cscn1)NC(=O)[C@@H]1[C@@H](C(=O)N2CCOCC2)[C@H]1c1ccccc1` showed an IC50 on Renin [1] of 0.12 µM.

Molecule `CC[C@H]1[C@H](C(=O)N[C@@H](Cc2cscn2)C(=O)N[C@@H](CC2CCCCC2)[C@@H](O)[C@@H](O)CC(C)C)[C@H]1C(=O)N1CCOCC1` showed an IC50 at Renin [1] of 0.2 µM.

As for `CC[C@@H]1[C@@H](C(=O)N[C@@H](Cc2cscn2)C(=O)N[C@@H](CC2CCCCC2)[C@@H](O)[C@@H](O)CC(C)C)[C@@H]1C(=O)N1CCOCC1`, the IC50 at Renin [2] turned out to be 0.23 µM; at Renin [1], 0.01 µM.
